The source made the active and inactive calls. The rule behind the calls is not given here.
Experiments:
[1] = test system: Human immunodeficiency virus 2; assay: Antiviral activity against Human immunodeficiency virus 2 ROD infected in human MT4 cells assessed as inhibition of viral replication; format: functional, organism-based; conditions: ISOLATE ROD
In short: (§1)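 MT-4 cells, spun 5 min at 1000 rpm, were resuspended at 6 × 10⁵ cells/mL and infected with HIV-1 IIIB or HIV-2 ROD. Compounds were added at the start in serial fivefold dilutions, in triplicate wells. Viability was read by MTT reduction at 540 and 690 nm five days post-infection. EC₅₀ is the concentration giving 50% protection from viral cytopathic effect, using the median OD of three wells.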

[2] = test system: Human immunodeficiency virus 2; assay: Antiviral activity against wild type Human immunodeficiency virus 2 ROD infected in human MT4 cells assessed as protection against virus-induced cytotoxicity after 5 days by MTT assay; format: functional, organism-based; conditions: Human immunodeficiency virus 2, ISOLATE ROD, MT4, 120 h; in short: as §1
[3] = target: Human immunodeficiency virus type 1 reverse transcriptase (Human immunodeficiency virus 1, UniProt Q72547); assay: Inhibition of HIV1 wild type RT using poly(rA)/oligo(dT)15 homopolymer template after 1 hrs by ELISA
In short: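 Wild-type HIV-1 RT was run on a poly(rA)/oligo(dT)₁₅ template, with oligo(dT) immobilized on plates and biotin-dUTP incorporated, 1 h at 37 °C. After Tris-HCl pH 7.5 washes, incorporated biotin was detected colorimetrically by streptavidin–alkaline phosphatase with PNPP (1 mg/mL, pH 9.5), 30 min at 37 °C, stopped with 0.5 M NaOH.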

[4] = Cytotoxic activity against human MT4 cells assessed as viability of mock-infected cells after 5 days by MTT assay; format: cell-based
In short: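 Mock-infected, exponentially growing MT-4 cells (6 × 10⁵ cells/mL) were exposed to serial fivefold compound dilutions in triplicate wells. After 5 days, viability was read by MTT formazan absorbance at 540 and 690 nm. CC₅₀ is the concentration that lowered OD540 of the mock-infected control by 50%, using the median OD of three wells.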

[5] = Selectivity index, ratio of CC50 for human MT4 cells to EC50 for wild type Human immunodeficieny virus 1 3B infected in human MT4 cells; format: toxicity, cell-based; conditions: read-out: Ratio CC50/EC50
In short: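 SI is CC₅₀ in mock-infected MT-4 cells divided by EC₅₀ against HIV-1 IIIB, both from 5-day MTT assays in triplicate wells.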

[6] = test system: Human immunodeficiency virus 1; assay: Antiviral activity against wild type Human immunodeficiency virus 1 3B infected in human MT4 cells assessed as protection against virus-induced cytotoxicity after 5 days by MTT assay; format: functional, organism-based; conditions: MT4, 120 h; in short: as §1

Compound	inhibition [1]	EC50 [2] [µM]	IC50 [3] [µM]	CC50 at 120 h [4] [µM]	selectivity ratio [5]	EC50 [6] [µM]
CCc1c(CN2CCCc3ccccc32)nc(SCC(=O)c2ccccc2)[nH]c1=O	inactive	> 298	30.7	298	1220	0.24
Cc1ccc(C(=O)CSc2nc(CN3CCCc4ccccc43)c(C)c(=O)[nH]2)cc1	inactive	> 62.4		62.4	32	1.95
O=C(CSc1nc(CN2CCCc3ccccc32)cc(=O)[nH]1)c1ccc(F)cc1	inactive	> 136		136	5	29.6
